# ChEMBL document CHEMBL1938239, “Novel analgesic/anti-inflammatory agents: diarylpyrrole acetic esters endowed with nitric oxide releasing properties” (J Med Chem, 2011)
# Activity calls are given as the source filed them. No cut-off for these calls is given here.
# Tests used:
# J774 = assay: Selectivity ratio of IC50 for COX1 in mouse J774 cells to IC50 for COX2 in mouse J774 cells; format: cell-based
# In short: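 Ratio of J774 IC50s, COX-1 over COX-2. For COX-1, cells were pretreated with compound for 15 min, then given 15 μM arachidonic acid for 30 min at 37 °C. For COX-2, cells received E. coli LPS 10 μg/mL for 24 h with compound at 0.01–10 μM. PGE2 was measured by RIA in triplicate wells over three experiments. IC50 came from a sigmoidal fit.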
# [1] = biological target: T1, Prostaglandin G/H synthase 1 (Mus musculus, UniProt P22437); assay: Inhibition of COX-1-mediated PGE2 production in arachidonic acid-stimulated mouse J774 cells incubated for 15 mins prior to arachidonic acid-challenge by radioimmunoassay; format: cell-based
# T1 sequence (P22437 whole entry): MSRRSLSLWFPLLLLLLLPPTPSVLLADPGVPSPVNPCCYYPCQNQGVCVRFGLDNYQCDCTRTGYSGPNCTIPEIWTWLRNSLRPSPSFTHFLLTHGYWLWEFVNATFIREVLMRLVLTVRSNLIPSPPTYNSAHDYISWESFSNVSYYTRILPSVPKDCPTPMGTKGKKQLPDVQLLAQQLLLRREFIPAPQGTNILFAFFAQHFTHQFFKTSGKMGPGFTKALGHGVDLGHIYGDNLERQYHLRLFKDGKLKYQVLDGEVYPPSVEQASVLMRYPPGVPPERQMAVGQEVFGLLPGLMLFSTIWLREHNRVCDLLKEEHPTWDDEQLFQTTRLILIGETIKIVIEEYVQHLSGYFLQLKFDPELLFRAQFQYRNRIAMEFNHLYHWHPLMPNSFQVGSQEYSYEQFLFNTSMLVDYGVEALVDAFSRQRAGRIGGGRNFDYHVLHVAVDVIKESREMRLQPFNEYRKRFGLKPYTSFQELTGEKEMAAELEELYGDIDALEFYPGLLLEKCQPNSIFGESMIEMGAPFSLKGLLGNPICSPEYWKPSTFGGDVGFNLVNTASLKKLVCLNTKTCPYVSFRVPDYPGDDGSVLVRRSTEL
# In short: (§1)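 J774 murine macrophages grown in DMEM with 10% FBS and allowed to adhere for 2 h at 37 °C. Cells were pretreated with compound at 10 μM for 15 min, then given 15 μM arachidonic acid for 30 min at 37 °C. Where inhibition exceeded 50%, 0.01–1 μM was also tested. Supernatant PGE2 was measured by RIA as % inhibition versus control, in triplicate wells over three experiments. IC50 came from a sigmoidal variable-slope fit.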
# Rattus norvegicus [2] = assay: Antiinflammatory activity against carrageenan-induced paw edema in Sprague-Dawley rat assessed as paw weight at 40 mg/kg, po administered 4 hrs post challenge measured after 30 mins (reference value: 61.3+/-3.0 g); format: functional
# Rattus norvegicus [3] = assay: Antiinflammatory activity against carrageenan-induced paw edema in Sprague-Dawley rat assessed as paw weight at 20 mg/kg, po administered 4 hrs post challenge measured after 30 mins (reference value: 62.6+/-3.1 g); format: functional
# Mus musculus [4] = assay: Analgesic activity in Swiss albino mouse abdominal constriction model assessed as reduction in acetic acid-induced writhing response for 10 mins at 20 to 40 mg/kg, po administered 30 mins prior to acetic acid-challenge measured after 5 mins relative to vehicle-treated control; format: functional, organism-based; settings: Abdomen
# In short: (§2)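 Male Swiss albino mice (23−25 g); 0.6% acetic acid (10 mL/kg) injected ip. Stretching movements counted for 10 min, starting 5 min after administration. Oral doses in carboxymethylcellulose (CMC) vehicle, compared with vehicle-treated mice.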
# Rattus norvegicus [5] = assay: Antiinflammatory activity against carrageenan-induced paw edema in Sprague-Dawley rat assessed as paw weight at 40 mg/kg, po administered 4 hrs post challenge measured after 60 mins (reference value: 61.3+/-3.0 g); format: functional
# Rattus norvegicus [6] = assay: Antiinflammatory activity against carrageenan-induced paw edema in Sprague-Dawley rat assessed as paw weight at 40 mg/kg, po administered 4 hrs post challenge measured after 120 mins (reference value: 61.3+/-3.0 g); format: functional
# [7] = biological target: T2, Prostaglandin G/H synthase 1 (Mus musculus) (UniProt P22437); assay: Inhibition of COX-1-mediated PGE2 production in arachidonic acid-stimulated mouse J774 cells at 10 uM incubated for 15 mins prior to arachidonic acid-challenge by radioimmunoassay; format: cell-based
# T2 sequence (whole entry): T1 sequence (P22437 whole entry)
# In short: as §1, with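 “h” for “h at 37 °C. Cells were pretreated with compound at 10 μM for 15 min, then given 15 μM arachidonic acid for 30 min”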
# Rattus norvegicus [8] = assay: Antiinflammatory activity against carrageenan-induced paw edema in Sprague-Dawley rat assessed as paw weight at 20 mg/kg, po administered 4 hrs post challenge measured after 120 mins (reference value: 62.6+/-3.1 g); format: functional
# Rattus norvegicus [9] = assay: Antiinflammatory activity against carrageenan-induced paw edema in Sprague-Dawley rat assessed as paw weight at 20 mg/kg, po administered 4 hrs post challenge measured after 60 mins (reference value: 62.6+/-3.1 g); format: functional
# [10] = biological target: T3, Prostaglandin G/H synthase 2 (Homo sapiens, UniProt P35354); assay: Inhibition of COX2-mediated PGE2 production in LPS-induced human whole blood after 60 mins by radioimmunoassay
# T3 sequence (P35354 whole entry): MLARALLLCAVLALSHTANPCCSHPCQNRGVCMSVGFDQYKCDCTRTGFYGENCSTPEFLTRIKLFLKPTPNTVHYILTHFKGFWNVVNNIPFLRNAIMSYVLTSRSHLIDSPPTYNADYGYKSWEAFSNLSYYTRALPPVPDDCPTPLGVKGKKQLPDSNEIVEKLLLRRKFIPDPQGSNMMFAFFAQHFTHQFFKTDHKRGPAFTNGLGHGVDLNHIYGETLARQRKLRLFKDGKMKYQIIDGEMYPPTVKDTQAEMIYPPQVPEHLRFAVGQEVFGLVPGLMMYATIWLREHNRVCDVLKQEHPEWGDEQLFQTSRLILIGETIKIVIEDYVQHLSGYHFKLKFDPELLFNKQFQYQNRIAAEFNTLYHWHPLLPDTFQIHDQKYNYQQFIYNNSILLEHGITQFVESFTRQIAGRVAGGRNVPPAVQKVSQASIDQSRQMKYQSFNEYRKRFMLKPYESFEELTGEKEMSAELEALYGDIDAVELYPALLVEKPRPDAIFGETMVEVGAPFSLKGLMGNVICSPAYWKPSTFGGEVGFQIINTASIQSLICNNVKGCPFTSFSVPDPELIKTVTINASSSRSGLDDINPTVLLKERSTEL
# [11] = biological target: Prostaglandin G/H synthase 1 (Homo sapiens, UniProt P23219); assay: Inhibition of platelet COX1-mediated TXB2 production in LPS-induced human whole blood after 60 mins by radioimmunoassay; format: tissue-based
# Sequence of Prostaglandin G/H synthase 1 (Homo sapiens, UniProt P23219) (P23219 whole entry): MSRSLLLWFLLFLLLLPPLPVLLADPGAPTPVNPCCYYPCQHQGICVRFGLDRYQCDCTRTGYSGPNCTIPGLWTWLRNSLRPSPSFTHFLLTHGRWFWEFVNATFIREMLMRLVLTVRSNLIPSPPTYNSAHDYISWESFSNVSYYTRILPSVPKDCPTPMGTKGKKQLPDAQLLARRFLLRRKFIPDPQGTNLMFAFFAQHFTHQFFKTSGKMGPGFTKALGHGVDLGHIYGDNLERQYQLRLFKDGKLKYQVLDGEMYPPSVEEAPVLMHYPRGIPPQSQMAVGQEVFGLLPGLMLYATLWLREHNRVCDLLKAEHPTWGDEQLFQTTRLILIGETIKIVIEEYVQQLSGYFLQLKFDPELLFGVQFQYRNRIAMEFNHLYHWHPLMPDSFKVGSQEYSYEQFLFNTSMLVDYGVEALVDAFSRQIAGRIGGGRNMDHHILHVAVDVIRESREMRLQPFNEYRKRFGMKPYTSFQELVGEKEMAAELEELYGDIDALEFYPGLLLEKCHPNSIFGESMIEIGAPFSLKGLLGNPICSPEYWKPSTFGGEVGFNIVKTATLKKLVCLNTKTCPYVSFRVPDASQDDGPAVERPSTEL
# Rattus norvegicus [12] = assay: Antiinflammatory activity against carrageenan-induced paw edema in Sprague-Dawley rat assessed as paw weight at 30 mg/kg, po administered 4 hrs post challenge measured after 120 mins (reference value: 31.8+/-2.5 g); format: functional
# Mus musculus [13] = assay: Analgesic activity in Swiss albino mouse abdominal constriction model assessed as reduction in acetic acid-induced writhing response at 30 mg/kg, po administered 30 mins prior to acetic acid-challenge measured after 5 mins relative to vehicle-treated control; format: functional, Abdomen; set-up: scale not given: the % may be the effect or the level left; in short: as §2
# Rattus norvegicus [14] = assay: Analgesic activity in Sprague-Dawley rat assessed as reduction in carrageenan-induced paw hyperalgesia at 30 mg/kg, po administered 4 hrs post challenge measured after 30 mins relative to vehicle-treated control; set-up: scale not given: the % may be the effect or the level left
# Rattus norvegicus [15] = assay: Antiinflammatory activity against carrageenan-induced paw edema in Sprague-Dawley rat assessed as paw weight at 30 mg/kg, po administered 4 hrs post challenge measured after 60 mins (reference value: 31.8+/-2.5 g); format: functional
# Rattus norvegicus [16] = assay: Antiinflammatory activity against carrageenan-induced edema in Sprague-Dawley rat assessed as right hind paw volume at 30 mg/kg, po administered 4 hrs post challenge measured after 60 mins; format: functional
# In short: (§3)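 Rats received intraplantar carrageenan. Right hind paw volume was measured 4 h after the carrageenan injection and compared with saline/carrageenan-treated controls. Oral dosing in CMC vehicle; volume recorded at 60 min after treatment.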
# Rattus norvegicus [17] = assay: Antiinflammatory activity against carrageenan-induced paw edema in Sprague-Dawley rat assessed as paw weight at 30 mg/kg, po administered 4 hrs post challenge measured after 30 mins (reference value: 31.8+/-2.5 g); format: functional
# Rattus norvegicus [18] = assay: Antiinflammatory activity against carrageenan-induced paw edema in Sprague-Dawley rat assessed as paw weight at 10 mg/kg, po administered 4 hrs post challenge measured after 30 mins (reference value: 61.5+/-3.4 g); format: functional
# Rattus norvegicus [19] = assay: Antiinflammatory activity against carrageenan-induced edema in Sprague-Dawley rat assessed as right hind paw volume at 10 mg/kg, po administered 4 hrs post challenge measured after 60 mins; format: functional; in short: as §3
# Rattus norvegicus [20] = assay: Antiinflammatory activity against carrageenan-induced paw edema in Sprague-Dawley rat assessed as paw weight at 10 mg/kg, po administered 4 hrs post challenge measured after 60 mins (reference value: 61.5+/-3.4 g); format: functional
# Rattus norvegicus [21] = assay: Antiinflammatory activity against carrageenan-induced paw edema in Sprague-Dawley rat assessed as paw weight at 10 mg/kg, po administered 4 hrs post challenge measured after 120 mins (reference value: 61.5+/-3.4 g); format: functional
# Rattus norvegicus [22] = assay: Antiinflammatory activity against carrageenan-induced edema in Sprague-Dawley rat assessed as right hind paw volume at 40 mg/kg, po administered 4 hrs post challenge measured after 60 mins; format: functional; in short: as §3
# Rattus norvegicus [23] = assay: Antiinflammatory activity against carrageenan-induced paw edema in Sprague-Dawley rat assessed as paw weight at 100 mg/kg, po administered 4 hrs post challenge measured after 30 mins (reference value: 31.9+/-3.0 g); format: functional
# Rattus norvegicus [24] = assay: Antiinflammatory activity against carrageenan-induced paw edema in Sprague-Dawley rat assessed as paw weight at 40 mg/kg, po administered 4 hrs post challenge measured after 30 mins (reference value: 29.8+/-3.1 g); format: functional
# Mus musculus [25] = assay: Analgesic activity in Swiss albino mouse abdominal constriction model assessed as reduction in acetic acid-induced writhing response for 10 mins at 40 mg/kg, po administered 30 mins prior to acetic acid-challenge measured after 5 mins relative to vehicle-treated control; format: functional, Abdomen; set-up: scale not given: the % may be the effect or the level left; in short: as §2
# Aorta [26] = assay: Vasorelaxation activity against KCl-induced contraction in isolated Wistar rat thoracic endothelium-denulated aortic rings in the presence of guanylate cyclase inhibitor ODQ; format: functional, tissue-based
# In short: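 Thoracic aortic rings from male Wistar rats (250–350 g), endothelium removed by rubbing; rings relaxing ≥10% to ACh 10 μM on KCl 30 mM tone were discarded. ODQ 1 μM was incubated, then rings were contracted with KCl 30 mM and given 3-fold increasing concentrations of 1 nM–10 μM.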
# Rattus norvegicus [27] = assay: Antiinflammatory activity against carrageenan-induced edema in Sprague-Dawley rat assessed as right hind paw volume at 20 mg/kg, po administered 4 hrs post challenge measured after 60 mins; format: functional; in short: as §3
# Rattus norvegicus [28] = assay: Antiinflammatory activity against carrageenan-induced paw edema in Sprague-Dawley rat assessed as paw weight at 40 mg/kg, po administered 4 hrs post challenge measured after 60 mins (reference value: 29.8+/-3.1 g); format: functional
# Rattus norvegicus [29] = assay: Antiinflammatory activity against carrageenan-induced edema in Sprague-Dawley rat assessed as right hind paw volume at 100 mg/kg, po administered 4 hrs post challenge measured after 60 mins; format: functional; in short: as §3
# Rattus norvegicus [30] = assay: Antiinflammatory activity against carrageenan-induced paw edema in Sprague-Dawley rat assessed as paw weight at 100 mg/kg, po administered 4 hrs post challenge measured after 60 mins (reference value: 31.9+/-3.0 g); format: functional
# Rattus norvegicus [31] = assay: Antiinflammatory activity against carrageenan-induced paw edema in Sprague-Dawley rat assessed as paw weight at 20 mg/kg, po administered 4 hrs post challenge measured after 60 mins (reference value: 32.6+/-2.7 g); format: functional
# Rattus norvegicus [32] = assay: Antiinflammatory activity against carrageenan-induced paw edema in Sprague-Dawley rat assessed as paw weight at 20 mg/kg, po administered 4 hrs post challenge measured after 30 mins (reference value: 32.6+/-2.7 g); format: functional
# Aorta [33] = assay: Vasorelaxation activity against KCl-induced contraction in isolated Wistar rat thoracic endothelium-denulated aortic rings; format: functional, tissue-based
# In short: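 Endothelium-denuded thoracic aortic rings from male Wistar rats (250−350 g); denudation confirmed by <10% relaxation to 10 μM ACh. Rings precontracted with 30 mM KCl; compound added at 3-fold increasing concentrations, 1 nM to 10 μM. Isometric tension recorded. Emax given as % of KCl tone; pIC50 derived. Mean ± standard error of 6−10 experiments; repeated with 1 μM ODQ.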
compound,measurement,setting,value
Cc1c(CC(=O)OCCCO)cc(-c2ccc(S(C)(=O)=O)cc2)n1-c1cccc(F)c1,Ratio IC50,J774,> 435
same,IC50,[1],> 10 µM
same,Activity,Rattus norvegicus [2],43.1 g
same,Activity,Rattus norvegicus [3],41.2 g
same,Activity,Mus musculus [4],inactive
same,Activity,Rattus norvegicus [5],48.8 g
same,Activity,Rattus norvegicus [6],44.4 g
same,inhibition,[7],0%
same,Activity,Rattus norvegicus [8],36.4 g
same,Activity,Rattus norvegicus [9],45.8 g
Cc1c(CC(=O)OCCO)cc(-c2ccc(S(C)(=O)=O)cc2)n1-c1cccc(F)c1,Ratio IC50,J774,> 118
same,IC50,[1],> 10 µM
same,IC50,[10],1.7 µM
same,IC50,[11],12.2 µM
same,Activity,Rattus norvegicus [12],39.3 g
same,inhibition,[7],33%
same,Activity,Mus musculus [13],70%
same,Activity,Rattus norvegicus [14],80%
same,Activity,Rattus norvegicus [15],52.3 g
same,Activity,Rattus norvegicus [16],2.51 mL
same,Activity,Rattus norvegicus [17],55.7 g
Cc1ccc(-c2cc(C(F)(F)F)nn2-c2ccc(S(N)(=O)=O)cc2)cc1 [CELECOXIB],Activity,Rattus norvegicus [18],54.3 g
same,Activity,Rattus norvegicus [19],1.36 mL
same,Activity,Rattus norvegicus [20],57.1 g
same,Activity,Rattus norvegicus [21],54.9 g
Cc1c(CC(=O)OCCO[N+](=O)[O-])cc(-c2ccc(S(C)(=O)=O)cc2)n1-c1cccc(F)c1,Ratio IC50,J774,> 526
same,IC50,[1],> 10 µM
same,Activity,Rattus norvegicus [22],2.17 mL
same,Activity,Rattus norvegicus [23],57.2 g
same,Activity,Rattus norvegicus [24],54.1 g
same,Activity,Mus musculus [25],70%
same,Activity,Aorta [26],inactive
same,IC50,[10],3.2 µM
same,Activity,Rattus norvegicus [27],2.52 mL
same,IC50,[11],9.6 µM
same,Activity,Rattus norvegicus [28],38.7 g
same,Activity,Rattus norvegicus [29],1.88 mL
same,Activity,Rattus norvegicus [30],36.5 g
same,Activity,Rattus norvegicus [31],35.3 g
same,inhibition,[7],36%
same,Activity,Rattus norvegicus [32],40.1 g
same,IC50,Aorta [33],0.331 µM
